The source made the active and inactive calls. No cut-off for these calls is given here.

Test system in the first experiment: not listed separately
Nature of the experiment: Cytotoxicity against human MV522 cells after 48 hrs by trypan blue exclusion assay. In kind it is functional, cell-based. To be noted: MV522, 48 h. Put shortly: (§1)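 Human MV522 lung adenocarcinoma (target) and 8392 B-cell lymphoma/leukemia (nontarget) lines. Compounds were made as 1 mg/mL stocks in cell-culture-grade DMSO and diluted in sterile 10% DMSO/PBS just before addition. Cells were exposed continuously for 48 h, and controls received equal DMSO/PBS vehicle. Cell survival was scored at 48 h by trypan blue exclusion.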
Consider `CC1=C(CCCNS(C)(=O)=O)C2=C(C)C3(CC3)[C@@](C)(O)C(=O)C2=C1`, for which the IC50 (as a rule, the point on the concentration scale where inhibition reaches its midpoint) was 280 nM. In other words, the sub-micromolar range.

`CC1=C(CNC(=O)NCCO)C2=C(C)C3(CC3)[C@@](C)(O)C(=O)C2=C1` came in with an IC50 of 190 nM.

Compound `CC1=C(CO)C2=C(C)C3(CC3)[C@@](C)(O)C(=O)C2=C1` [IROFULVEN] gave an IC50 of 170 nM.

`CC1=C(CCCOC(=O)NCCCl)C2=C(C)C3(CC3)[C@@](C)(O)C(=O)C2=C1` showed an IC50 of 57 nM. This IC50 is about 3-fold lower than that of the compound before.

In turn, `CC1=C(CCCNC(=O)NCCO)C2=C(C)C3(CC3)[C@@](C)(O)C(=O)C2=C1` had an IC50 of less than 80 nM.

`CC1=C(CCCNS(=O)(=O)c2ccc(C)cc2)C2=C(C)C3(CC3)[C@@](C)(O)C(=O)C2=C1` came in with an IC50 of 580 nM. That is a sub-micromolar value.

With `CC1=C(CCCOC(=O)N2CCCCC2)C2=C(C)C3(CC3)[C@@](C)(O)C(=O)C2=C1`, it took 1200 nM to reach half-maximal inhibition (IC50).

The compound `CC1=C(CNS(N)(=O)=O)C2=C(C)C3(CC3)[C@@](C)(O)C(=O)C2=C1` gave an IC50 of 300 nM.

`CC1=C(CNC(=O)NO)C2=C(C)C3(CC3)[C@@](C)(O)C(=O)C2=C1` displayed an IC50 of 190 nM. Compared with the last compound, the IC50 is about 1.6-fold lower.

`CC1=C(CCCNS(=O)(=O)NO)C2=C(C)C3(CC3)[C@@](C)(O)C(=O)C2=C1`: half-maximal inhibition (IC50) required 8 nM.

The compound `CC1=C(CCCNS(N)(=O)=O)C2=C(C)C3(CC3)[C@@](C)(O)C(=O)C2=C1` yielded an IC50 of 76 nM.

Test system in a further experiment: not listed separately
Nature of the experiment: Cytotoxicity against human 8392B cells after 48 hrs by trypan blue exclusion assay. In kind it is cell-based.
Conditions: not given
In outline:
as §1
Compound `CC1=C(CCCNS(C)(=O)=O)C2=C(C)C3(CC3)[C@@](C)(O)C(=O)C2=C1` returned an IC50 of 42000 nM.

`CC1=C(CCCNC(=O)N2CCC(N3CCCCC3)CC2)C2=C(C)C3(CC3)[C@@](C)(O)C(=O)C2=C1` yielded an IC50 of 9000 nM.

In the case of `CC1=C(CNS(C)(=O)=O)C2=C(C)C3(CC3)[C@@](C)(O)C(=O)C2=C1`, the IC50 is more than 9300 nM.

As to `CC1=C(CNC(=O)NCCO)C2=C(C)C3(CC3)[C@@](C)(O)C(=O)C2=C1`, the IC50 was more than 9000 nM.

For `CC1=C(CO)C2=C(C)C3(CC3)[C@@](C)(O)C(=O)C2=C1` [IROFULVEN], the IC50 was determined as 76 nM. That is a double-digit nanomolar value.

`CC1=C(CCCNC(=O)NCCO)C2=C(C)C3(CC3)[C@@](C)(O)C(=O)C2=C1` registered an IC50 of more than 2800 nM.

Turning to `CC1=C(CCCOC(=O)N2CCCCC2)C2=C(C)C3(CC3)[C@@](C)(O)C(=O)C2=C1`, the IC50 was determined as 7100 nM.

As to `CC1=C(CCCNC(=O)NO)C2=C(C)C3(CC3)[C@@](C)(O)C(=O)C2=C1`, the IC50 was more than 9000 nM.

`CC1=C(CNS(N)(=O)=O)C2=C(C)C3(CC3)[C@@](C)(O)C(=O)C2=C1` returned an IC50 of more than 9300 nM.

In turn, `CC1=C(CNC(=O)NO)C2=C(C)C3(CC3)[C@@](C)(O)C(=O)C2=C1` came in with an IC50 of 9800 nM.

`CC1=C(CCCNS(=O)(=O)NO)C2=C(C)C3(CC3)[C@@](C)(O)C(=O)C2=C1` returned an IC50 of 250 nM.

`CONC(=O)NCC1=C(C)C=C2C(=O)[C@](C)(O)C3(CC3)C(C)=C21` yielded an IC50 of more than 9400 nM.

Compound `CC1=C(CNC(=O)NCCCl)C2=C(C)C3(CC3)[C@@](C)(O)C(=O)C2=C1` had an IC50 of more than 8500 nM.

For the compound `CC1=C(CCCNS(N)(=O)=O)C2=C(C)C3(CC3)[C@@](C)(O)C(=O)C2=C1`, half-maximal inhibition (IC50) was put at 54000 nM. In other words, the double-digit micromolar range.

Consider `CC1=C(CCCOC(=O)N2CCOCC2)C2=C(C)C3(CC3)[C@@](C)(O)C(=O)C2=C1`, for which the IC50 stood at 62200 nM.

Test system in a further experiment: not listed separately
Nature of the experiment: Selectivity index, ratio of IC50 for human 8392B cells to IC50 for human MV522 cells. Format: functional.
Conditions: not given
On to `CC1=C(CCCNS(C)(=O)=O)C2=C(C)C3(CC3)[C@@](C)(O)C(=O)C2=C1`, for which the “Ratio IC50” value is more than 150.

Consider `CC1=C(CNC(=O)NCCO)C2=C(C)C3(CC3)[C@@](C)(O)C(=O)C2=C1`, for which the “Ratio IC50” value is recorded as more than 47.

Regarding `CC1=C(CCCNC(=O)NCCO)C2=C(C)C3(CC3)[C@@](C)(O)C(=O)C2=C1`, the “Ratio IC50” value is on record as more than 35.

Turning to `CC1=C(CCCOC(=O)N2CCCCC2)C2=C(C)C3(CC3)[C@@](C)(O)C(=O)C2=C1`, the “Ratio IC50” value is reported as 6.

For the compound `CC1=C(CNS(N)(=O)=O)C2=C(C)C3(CC3)[C@@](C)(O)C(=O)C2=C1`, the “Ratio IC50” value is on record as more than 31.

As to `CC1=C(CNC(=O)NO)C2=C(C)C3(CC3)[C@@](C)(O)C(=O)C2=C1`, the “Ratio IC50” value was more than 51.

Consider `CC1=C(CCCNS(=O)(=O)NO)C2=C(C)C3(CC3)[C@@](C)(O)C(=O)C2=C1`, for which the “Ratio IC50” value amounted to 31.

`CC1=C(CCCNS(N)(=O)=O)C2=C(C)C3(CC3)[C@@](C)(O)C(=O)C2=C1`: the “Ratio IC50” value was found to be 710.

The subject of another experiment is MV522. Nature of the experiment: In-vivo antitumor activity against human MV522 cells assessed as induction of tumor shrinkage in xenograft model at nontoxic dose. Format: functional, cell-based.
Conditions: not given
Regarding `CC1=C(CCCNS(C)(=O)=O)C2=C(C)C3(CC3)[C@@](C)(O)C(=O)C2=C1`, the outcome was Active.

On to `CC1=C(CCCNS(N)(=O)=O)C2=C(C)C3(CC3)[C@@](C)(O)C(=O)C2=C1`, for which the result was Active.

Regarding `CC1=C(CCCOC(=O)NCCO)C2=C(C)C3(CC3)[C@@](C)(O)C(=O)C2=C1`, the result was Active.

These data come from ChEMBL document CHEMBL1156819, “Structure-activity studies of urea, carbamate, and sulfonamide derivatives of acylfulvene” (J Med Chem, 2010).
